# Screens (PubChem BioAssay)
# OX1R antag-1: OX1R (HCRTR1) antagonists, primary screen, fluorescence, CHO/OX1R cells, Fluo-8 calcium, orexin A; Orexin/Hypocretin receptor type 1 (Homo sapiens), O43613; Fluo-8 calcium fluorescence; inhibition, % at 5 µM; 330,000 tested, 0.43% active;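 active = inhibition above its plate's threshold, mean inhibition of all tested compounds on the plate plus 3 SD, cut at about 37% in these data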;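 note: 0% = orexin A challenge wells and 100% = SB-334867-A antagonist wells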
# TAAR1 agonist: human TAAR1 agonists, primary screen, Fluo-8 calcium fluorescence, CHO RD-HGA16 cells; Trace amine-associated receptor 1 (Homo sapiens), Q96RJ0; vehicle wells 0%, saturating PEA agonist 100%; activation, % at 3 µM; 360,000 tested, 0.99% active;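 active = activation above the mean activation of all test compounds in the run plus 3 SD, cut at about 38% in these data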
# Target sequence (Q96RJ0 whole entry, looked up): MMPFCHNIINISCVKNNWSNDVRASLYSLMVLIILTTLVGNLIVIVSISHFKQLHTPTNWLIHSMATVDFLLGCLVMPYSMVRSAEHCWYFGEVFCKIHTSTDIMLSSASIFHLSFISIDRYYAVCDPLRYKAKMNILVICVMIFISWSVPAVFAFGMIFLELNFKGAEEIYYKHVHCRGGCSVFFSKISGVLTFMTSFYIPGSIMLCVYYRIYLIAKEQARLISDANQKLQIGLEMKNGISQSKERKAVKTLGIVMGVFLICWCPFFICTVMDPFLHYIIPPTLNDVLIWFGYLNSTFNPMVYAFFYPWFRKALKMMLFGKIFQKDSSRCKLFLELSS
#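 Test system: RD-HGA16 (CHO) cells co-expressing Gα16 and hTAAR1 | Doses: Single dose, 3 µM | Schedule: 17-24 h seeding, 75 min 37 °C dye, 30 min RT | Evaluation: % activation from peak over basal fluorescence ratio, DMSO-to-PEA scaled | Technique: Kinetic Fluo-8 calcium fluorescence | Benchmarks: Low control DMSO, high control PEA (EC100)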
# GPR7 antagonist: GPR7 receptor antagonists, primary screen, cell-based, fluorescence, single concentration; GPR7-expressing cells, fluorescence antagonist assay; inhibition, % at 4.4 µM; 290,000 tested, 1.1% active; Neuropeptides B/W receptor type 1 (Homo sapiens), P48145; in the data active = inhibition above about 16%, passing the limit was not always enough;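 note: cells stimulated with the agonist NPW; 0% = agonist with vehicle and 100% = vehicle without agonist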
# Target sequence (P48145 whole entry, looked up): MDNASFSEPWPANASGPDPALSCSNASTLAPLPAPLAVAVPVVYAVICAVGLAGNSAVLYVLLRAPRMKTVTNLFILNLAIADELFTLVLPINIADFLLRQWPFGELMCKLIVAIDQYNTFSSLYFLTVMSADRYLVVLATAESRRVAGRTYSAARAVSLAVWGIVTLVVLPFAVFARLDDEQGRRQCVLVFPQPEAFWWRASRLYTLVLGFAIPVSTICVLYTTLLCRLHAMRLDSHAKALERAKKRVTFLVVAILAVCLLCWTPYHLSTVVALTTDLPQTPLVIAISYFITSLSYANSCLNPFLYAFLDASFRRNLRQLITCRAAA
# TAAR1 antagonist: human TAAR1 antagonists, primary screen, Fluo-8 calcium fluorescence, CHO RD-HGA16 cells. Trace amine-associated receptor 1 (Homo sapiens), Q96RJ0. antagonist. inhibition, % at 3 µM. 360,000 tested, 1.5% active. AID 624466, 2012;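 active = inhibition above a per-plate cutoff, the mean inhibition of test compounds on that plate plus 3 SD, cut at about 49% in these data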;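 note: 0% = DMSO plus EC80 beta-PEA response and 100% = DMSO alone without agonist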
#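 Test system: RD-HGA16 CHO cells with stable hTAAR1 and Gα16 / Probe or stimulus: EC80 β-phenethylamine stimulus / Times: seeding 17-24 h prior, 75-min 37 °C, 30-min RT dye loading / Detection: Fluo-8 calcium-sensitive fluorescence / Read-out basis: % inhibition scaled between DMSO and EC80 PEA controls / Repeats: singlicate, one well per test compound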
# CHO parental Ca: ATP-evoked calcium signal inhibitors, parental CHO, primary screen, counter-screen for OX1R antagonist project, cell-based, fluorescence, Fluo-8 calcium dye; parental CHO-K1, ATP-induced calcium, Fluo-8 fluorescence; inhibition, % at 5.6 µM; 330,000 tested, 0.63% active; AID 463079, 2010;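 active = inhibition above that plate's mean sample inhibition plus 3 SD, cut at about 26% in these data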;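 note: 0% = ATP-challenged DMSO wells and 100% = DMSO wells without ATP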
#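 Measured by: calcium-sensitive Fluo-8 fluorescence / Test system: CHO parental line / Controls: ATP-challenged DMSO wells low, unchallenged DMSO wells high / Measure: % inhibition / Compound: single nominal dose of 5.6 µM per compound / Replicates: single well per compound, no replicates / Reagent: ATP as calcium-mobilizing challenge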
# OX1R antag-2: antagonists of human orexin 1 receptor (OX1R); OX1R-expressing cells, FRET antagonist read-out; inhibition, % at 6.6 µM; 330,000 tested, 1.8% active; AID 485270, 2010; in the data active = inhibition mostly above about 38%, no sharp cut-off; inactive = mostly below about 40%;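 note: 0% = agonist challenge alone and 100% = reference antagonist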
# GPR7 antag cf: GPR7 receptor antagonists, confirmation, cell-based, fluorescence, single concentration. shares compounds with GPR7 antagonist. GPR7-expressing cells, calcium fluorescence antagonist mode. inhibition, % at 4.4 µM. 2,400 tested, 52% active; in the data active = inhibition above about 24%;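 note: stimulated with the GPR7 agonist NPW; 0% = agonist plus vehicle and 100% = vehicle alone without agonist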
# MCHR1 antag: MCHR1 antagonists in cells, counter-screen for GPR7 antagonist project, cell-based, fluorescence, human. inhibition, % at 4.4 µM. MCHR1-expressing cells, fluorescence antagonist assay. AID 2148, 2009. shares compounds with GPR7 antagonist. 2,400 tested, 62% active; in the data active = inhibition above about 22%;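 note: 0% = vehicle with agonist and 100% = vehicle without agonist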
# An asterisk follows results filed as active; x = no result shown. Rows were chosen to be rich in hits. Some 4.6% of all compounds tested hit in one or more screens of this group.
SMILES,OX1R antag-1,TAAR1 agonist,GPR7 antagonist,TAAR1 antagonist,CHO parental Ca,OX1R antag-2,others
C#CCN(Cc1ccco1)C(=O)c1nnc2c3ccccc3n(S(=O)(=O)c3ccc(C)cc3)c2n1,x,0,x,-2,x,x,
COc1ccccc1CC(=O)Nc1ccc(OC)c(OC)c1,-9,5,-11,0,-1,15,
O=C(NCCCc1ccc(F)cc1)C1CCC(=O)N(CCCN2CCCC2=O)C1 (centres undefined),-33,1,35*,4,-6,9,GPR7 antag cf=-2;MCHR1 antag=4
Cc1cc(=O)c2c(N(C)C)cccc2[nH]1,x,3,x,-20,x,x,
O=C1NC(=S)S/C1=C\c1coc2ccccc2c1=O,-9,0,27*,-7,-15,64*,GPR7 antag cf=1;MCHR1 antag=19
CCOC(=O)C(CNc1ccc(OCc2ccccc2)cc1)NC(=O)c1ccccc1 (centres undefined),x,1,x,38,x,x,
O=C(N[C@H](Cc1ccccc1)C(=O)NCC1CCCO1)[C@H]1O[C@@H](n2ccc(=O)[nH]c2=O)[C@H](O)[C@@H]1O (some centres undefined),x,2,x,-17,x,x,
O=C(NC1CCCCC1)C(c1ccccc1F)N(Cc1ccco1)C(=O)Cn1nnc2ccccc21 (centres undefined),-27,5,29*,3,-31,21,GPR7 antag cf=43*;MCHR1 antag=31*
CCC(C)(C(=O)NC1CCCC1)N(Cc1ccco1)C(=O)c1ccccn1 (centres undefined),-34,4,17,11,-9,13,
COc1ccc(OC)c(S(=O)(=O)N2CCC(C(=O)NC3CCCCCC3)CC2)c1,-32,0,26*,-18,-13,6,GPR7 antag cf=-3;MCHR1 antag=12
C=CCn1c(SCc2c(C)noc2C)nc2ccccc2c1=O,-40,5,26*,13,-13,11,GPR7 antag cf=23;MCHR1 antag=24*
c1ccc(CNCCC(Cc2ccccc2)c2ccco2)cc1 (centres undefined),-38,16,23*,-9,-47,13,GPR7 antag cf=28*;MCHR1 antag=35*
CCCC(=O)NC(=S)Nc1cccc(NC(=O)c2ccccc2Cl)c1,-6,1,-3,7,-13,17,
Oc1ccc(/C=N\Nc2cc(N3CCOCC3)nc(N3CCOCC3)n2)c(O)c1,-24,8,-1,-9,-8,18,
O=C(CSc1ccc(F)cc1)Nc1ccc2c(c1)C(=O)NC2=O,0,2,25*,28,31,21,GPR7 antag cf=36*;MCHR1 antag=43*
CCOC(=O)N[C@H](C(=O)N1CCC[C@H]1C(=O)NC1CCCC1)C1CCCCC1,x,2,x,-5,x,x,
O=C(CCc1ccccc1)N1CCN(c2ccc([N+](=O)[O-])cc2)CC1,8,-1,26*,-1,3,24,GPR7 antag cf=37*;MCHR1 antag=37*
O=C(c1ccc(Cl)cc1)C(CN1CCCCC1)c1ccccc1 (centres undefined),-7,12,55*,13,-10,-4,GPR7 antag cf=65*;MCHR1 antag=82*
CCCCCCN1C[C@H](O)[C@@H](n2cc(C3CC3)nn2)C[C@@H]1c1ccc(OC)cc1,x,3,x,-12,x,x,
CN(C)c1ccc(Nc2ccc([N+](=O)[O-])cn2)cc1,-13,-4,24*,-13,4,43*,GPR7 antag cf=41*;MCHR1 antag=19
Cc1cc(C)n(CCNC(=O)[C@@H](Cc2ccccc2)NC(=O)[C@H]2O[C@@H](n3ccc(=O)[nH]c3=O)[C@H](O)[C@@H]2O)n1,x,1,x,13,x,x,
Cc1ccc(NC(=O)CN(C)CC(=O)Nc2ccccc2Oc2ccccc2)cc1,-15,-1,3,-10,-7,7,
Cc1ccccc1NC1=C(Cl)C(=O)OC1OC(=O)c1ccccc1C (centres undefined),3,6,52*,41,61*,25,GPR7 antag cf=20;MCHR1 antag=59*
CCn1c(CCC(=O)N(C)CC(=O)Nc2cccc(F)c2)nc2cc(S(=O)(=O)N(C)C)ccc21,-13,0,x,-17,-11,11,
Cc1cc(NC(=O)CCc2ccc(S(=O)(=O)N3CCOCC3)cc2)n(-c2ccccc2)n1,-3,3,30*,0,-10,15,GPR7 antag cf=-9;MCHR1 antag=21
SMILES,OX1R antag-1,TAAR1 agonist,GPR7 antagonist,TAAR1 antagonist,CHO parental Ca,OX1R antag-2,others
O=C(O)c1ccc(CN2C(=O)c3ccc(Oc4ccc([N+](=O)[O-])cc4)cc3C2=O)cc1,2,2,39*,4,-2,13,GPR7 antag cf=12;MCHR1 antag=16
Cc1c(O)ccoc1=O,-2,0,21*,2,-9,14,GPR7 antag cf=-1;MCHR1 antag=-6
Cc1ccc(S(=O)(=O)/N=C2\C=C(Nc3cccc(C(=O)O)c3)C(=O)c3ccccc32)cc1,-20,1,-21,1,-15,35,
O=C(Cc1ccc(NC(=O)C2CCCN(C(=O)c3ccccc3)C2)cc1)Nc1cccc(C(=O)N2CCCCC2)c1 (centres undefined),x,2,x,-39,x,x,
CCN1CCN(C(=O)c2cc3c(s2)-c2ccccc2S(=O)(=O)C3)CC1,-11,2,-7,-9,-1,23,
C/C(=N\NC(=O)c1nc2ccccn2c1C)c1cc2ccccc2o1,-34,6,-9,19,-12,14,
COc1ccc2c(c1)C(C)=CC(C)(C)N2S(=O)(=O)c1ccc(NC(C)=O)cc1,-12,15,24*,28,4,11,GPR7 antag cf=32*;MCHR1 antag=44*
CN1CCCC(CN2c3ccccc3Sc3ccccc32)C1 (centres undefined),1,18,35*,4,8,24,GPR7 antag cf=51*;MCHR1 antag=34*
COc1ccc(C)cc1N(C(=O)c1ccco1)C(C(=O)NC1CCCC1)c1cc(OC)c(OC)c(OC)c1 (centres undefined),-18,1,43*,-14,-14,29,GPR7 antag cf=38*;MCHR1 antag=24*
CCc1ccc(Nc2n[n+](-c3ccccc3)c(-c3ccc(OCc4ccccc4)cc3)s2)cc1,-8,1,68*,2,3,14,GPR7 antag cf=53*;MCHR1 antag=59*
O=C(COc1ccccc1)NNC(=S)NC(=O)c1ccc(Cl)cc1Cl,-22,x,-3,x,-12,-2,
Oc1ccc(C[C@H]2CNCCN2CC2(c3ccccc3)CC2)cc1,-10,18,x,0,-12,11,
CCOC(=O)c1[nH]c(CN2CCN(c3ccc(OC)cc3)CC2)c(C(=O)OCC)c1C,-13,51*,25*,7,-12,1,GPR7 antag cf=23;MCHR1 antag=39*
O=[N+]([O-])c1ccc(N2CCSCC2)cc1,-2,15,29*,10,-12,28,GPR7 antag cf=5;MCHR1 antag=6
Cc1ccc2nc(C)c3c(c2c1)N(c1ccc(F)cc1)CC3,-7,6,35*,-30,-11,9,GPR7 antag cf=42*;MCHR1 antag=31*
Cc1ccc(OCC(=O)NCc2cccnc2)cc1,-3,3,24*,-5,-11,19,GPR7 antag cf=-5;MCHR1 antag=5
